Laboratory results reported in ChEMBL document CHEMBL1140727, “Structural diversity and plasticity associated with nucleotides targeting orotidine monophosphate decarboxylase” (J Med Chem, 2008).
Calls of active or inactive are those of the source. The calls are words filed in the database; no cut-off is given here.

Legend:
[1] = Inhibition of Plasmodium falciparum ODCase
[2] = Inhibition of Methanobacterium thermoautotrophicum ODCase; parameters: species or system Methanothermobacter thermautotrophicus
[3] = target: T1, Orotidine 5'-phosphate decarboxylase (Saccharomyces cerevisiae S288c, UniProt P03962); assay: Inhibition of yeast ODCase
T1 sequence (P03962 whole entry): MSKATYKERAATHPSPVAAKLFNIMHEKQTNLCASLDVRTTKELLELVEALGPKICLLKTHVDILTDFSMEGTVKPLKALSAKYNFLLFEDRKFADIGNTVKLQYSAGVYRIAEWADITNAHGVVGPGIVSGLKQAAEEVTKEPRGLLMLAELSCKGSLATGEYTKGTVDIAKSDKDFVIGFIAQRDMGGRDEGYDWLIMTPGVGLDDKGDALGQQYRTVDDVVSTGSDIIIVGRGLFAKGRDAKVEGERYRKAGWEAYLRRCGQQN

[4] = Inhibition of human ODCase
Plasmodium falciparum [5] = assay: Inhibition of Plasmodium falciparum ODCase upto 10 or 20 mM
Summary of the method: (§1)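 Run by ITC at 37 °C. ODCase stock (60 µM in 50 mM Tris pH 7.5, 20 mM DTT, 40 mM NaCl) was held overnight at room temperature. Final mixture: 60 nM enzyme in degassed 50 mM Tris pH 7.4, 1 mM DTT, with nucleotide varied 0–20 mM. Started by a single 3.4 µL injection of 5 mM OMP. Competitive analysis by rate-equation fit and double-reciprocal plots.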

Homo sapiens [6] = species: Homo sapiens; assay: Inhibition of human ODCase upto 10 or 20 mM
Summary of the method: (§2)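 Enzyme was a truncated C-terminal portion of human UMP synthase, expressed in E. coli BL-21 with the His6 tag removed by thrombin. Stock (60 µM) was incubated overnight at 4 °C. Enzyme plus nucleotide ([…]) in 50 mM Tris pH 7.5, 1 mM DTT was followed by ITC at 37 °C. Started by a 5.7 µL injection of 5 mM OMP (20 µM final). Competitive Ki fit.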

Plasmodium falciparum [7] = assay: Activity of Plasmodium falciparum ODCase; summary of the method: as §1
[8] = system: Methanothermobacter thermautotrophicus; assay: Activity of Methanobacterium thermoautotrophcium ODCase
Summary of the method: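 Isothermal titration calorimetry at 55 °C. Enzyme stock (20 µM in 50 mM Tris pH 7.5, 20 mM DTT, 40 mM NaCl) was stabilized overnight at room temperature. Assay: 20 nM ODCase in 50 mM Tris pH 7.5, 1 mM DTT, with fixed nucleotide levels (0–20 mM). Started by a single injection of 5 mM OMP (40 µM final). Competitive Ki from rate fitting, checked by double-reciprocal plots.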

Homo sapiens [9] = species: Homo sapiens; assay: Activity of human ODCase; summary of the method: as §2

Ki [2] [µM] | Ki [4] [µM] | Activity (Plasmodium falciparum [5]) | Structure (SMILES) | Ki [1] [µM] | further results
130 | 0.7 | – | O=c1[nH]c(=O)c2ncn([C@@H]3O[C@H](COP(=O)(O)O)[C@@H](O)[C@H]3O)c2[nH]1 | 43 | Ki [3]: 0.4 µM
1200 | 1400 | inactive | Nc1ccn([C@@H]2O[C@H](COP(=O)(O)O)[C@@H](O)[C@H]2O)c(=O)n1 | – | –
4200 | – | – | Nc1nc2c(ncn2[C@@H]2O[C@H](COP(=O)(O)O)[C@@H](O)[C@H]2O)c(=O)[nH]1 | 2100 | Activity (Homo sapiens [6]): inactive
> 10000 | 7400 | inactive | Nc1ncnc2c1ncn2[C@H]1C[C@H](O)[C@@H](COP(=O)(O)O)O1 | – | –
330 | 220 | – | O=c1ccn([C@@H]2O[C@H](COP(=O)(O)O)[C@@H](O)[C@H]2O)c(=O)[nH]1 | 210 | –
3300 | 8700 | – | Cc1cn([C@H]2C[C@H](O)[C@@H](COP(=O)(O)O)O2)c(=O)[nH]c1=O | 10000 | –
– | – | – | O=C(O)c1cc(=O)[nH]c(=O)n1[C@@H]1O[C@H](COP(=O)(O)O)[C@@H](O)[C@H]1O | – | Km (Plasmodium falciparum [7]): 1.3 µM; kcat (Plasmodium falciparum [7]): 6.7 s⁻¹; Km [8]: 4.8 µM; kcat [8]: 20.7 s⁻¹; Km (Homo sapiens [9]): 1.7 µM; kcat (Homo sapiens [9]): 8.1 s⁻¹
3500 | 4300 | inactive | Nc1ncnc2c1ncn2[C@@H]1O[C@H](COP(=O)(O)O)[C@@H](O)[C@H]1O | – | –
